The results in this text go back to ChEMBL document CHEMBL3351780, “Novel hybrids of metronidazole and quinolones: synthesis, bioactive evaluation, cytotoxicity, preliminary antimicrobial mechanism and effect of metal ions on their transportation by human serum albumin” (Eur J Med Chem, 2014).

Converted amounts (≈) assume the structure as drawn.

By MIC is commonly meant the smallest concentration in the dilution series that meets the test's criterion for growth inhibition. A word on the solubility: it is the concentration that dissolves in the medium under given conditions. A lower solubility goes with a poorly soluble substance. The term logP denotes a log measure of how a compound divides between an organic and an aqueous phase. The low end stands for lower lipophilicity, the high end for higher lipophilicity. Broadly, the pKa is the pH at which an ionisable group is half protonated.

One data set relates to Shigella dysenteriae. In words: Antibacterial activity against Shigella dysenteriae by two-fold serial dilution method. The data set is classed as functional. Put shortly: (§1)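 MIC read as the lowest concentration giving complete growth inhibition. Two-fold serial dilutions were made in 96-well plates following NCCLS, giving a series down to 0.5 µg/mL (…32, 16, 8, 4, 2, 1, 0.5). Plates were inoculated and incubated at 37 °C for 24 h. A DMSO-with-inoculum control without drug was included. Growth was monitored visually and spectrophotometrically, in triplicate.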

The subject of the next data set is Micrococcus luteus. The data set can be described thus: Antibacterial activity against Micrococcus luteus by two-fold serial dilution method. It counts as functional. An outline of the steps: (§2)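 Standard two-fold serial dilution in 96-well microtest plates following NCCLS. Top dilutions printed as 32, 16, 8, 4, 2, 1, 0.5 ug/mL. Wells inoculated and held at 37 °C for 24 h. Growth judged visually and by spectrophotometer, in triplicate. MIC is the lowest concentration giving complete growth inhibition.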

For a further data set, the system named is Pseudomonas aeruginosa. In words: Antibacterial activity against Pseudomonas aeruginosa by two-fold serial dilution method. It counts as functional. Put shortly:
as §2

Data set [1] deals with Staphylococcus aureus. In words: Antibacterial activity against methicillin-resistant Staphylococcus aureus N315 by two-fold serial dilution method. It counts as functional. An outline of the steps: as §1
A further data set deals with Cyberlindnera jadinii. The data set can be described thus: Antifungal activity against Candida utilis after 24 hrs by microbroth dilution method. The data set is classed as functional. The conditions noted are these: Williopsis jadinii. Put shortly: (§3)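 Spore suspension prepared in sterile distilled water from one-day-old cultures on Sabouraud agar, final 1-5 x 10^3 spores/mL. Compounds were serially diluted in RPMI 1640 to give eleven dilutions. Incubation at 35 °C for 24 h. Growth read visually and spectrophotometrically, in triplicate. MIC is the lowest concentration with complete inhibition.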

For another data set, the system named is Bacillus spizizenii. The data set can be described thus: Antibacterial activity against Bacillus subtilis ATCC 6633 by two-fold serial dilution method. It counts as functional. Put shortly:
as §2

Another data set concerns Escherichia coli. In words: Antibacterial activity against Escherichia coli DH52 by two-fold serial dilution method. It counts as functional. An outline of the steps:
as §2

Data set [2] can be described thus: Antibacterial activity against Eberthella typhosa by two-fold serial dilution method. It counts as functional. An outline of the steps: as §1
In another data set the test system is Saccharomyces cerevisiae. In words: Antifungal activity against Saccharomyces cerevisiae after 24 hrs by microbroth dilution method. It counts as functional. Put shortly: as §3
On the technique in general: In broth dilution the organism is exposed to a series of concentrations in liquid medium.

Data set [3] has as its system Staphylococcus aureus. The data set can be described thus: Antibacterial activity against Staphylococcus aureus ATCC 25923 by two-fold serial dilution method. The data set is classed as functional. An outline of the steps:
as §2

The subject of another data set is Pichia norvegensis. In words: Antifungal activity against Candida mycoderma after 24 hrs by microbroth dilution method. The data set is classed as functional.
The next data set has as its system Candida albicans. In words: Antifungal activity against Candida albicans ATCC 76615 after 24 hrs by microbroth dilution method. The data set is classed as functional. The conditions noted are these: ATCC 76615, 24 h. An outline of the steps: as §3
Data set [4] in a line: Aqueous solubility of the compound by UV-spectrophotometry. It counts as physicochemical.
Data set [5] is described as follows: Octanol-water partition co-efficient, log P of the compound by shake flask method. It counts as physicochemical.
Data set [6] in a line: Dissociation constant, pKa of the compound by UV-spectroscopy. The data set is classed as physicochemical. Put shortly:
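DMSO stock at 4.0 × 10^-3 mol/L added to 2 mL of buffer, then shaken 10 min at room temperature. Buffers were acetate (pH 4.0–5.0), MES (5.5–6.5), HEPES (7.0–8.0) and CHES (8.5–9.4), each from 500 mM stocks. Scans ran 210–400 nm and were normalized. Absolute differences from the acid spectrum were summed at 244 and 308 nm, plotted against pH and fitted to obtain pKa.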

The next data set deals with Streptococcus pneumoniae. In words: Antibacterial activity against Streptococcus pneumoniae by two-fold serial dilution method. The data set is classed as functional. An outline of the steps:
as §2

As to `CCOC(=O)c1cn(CC2CO2)c2cc(Cl)c(F)cc2c1=O` (racemic), the MIC was 128 µg/mL (≈ 393 µM) with Shigella dysenteriae; 64 µg/mL (≈ 196 µM) against Micrococcus luteus; 32 µg/mL (≈ 98.2 µM) in the data set with Pseudomonas aeruginosa; 8 µg/mL (≈ 24.6 µM) with Staphylococcus aureus [1]; 512 µg/mL (≈ 1570 µM) in the data set on Cyberlindnera jadinii; 128 µg/mL (≈ 393 µM) in the data set with Bacillus spizizenii. Moreover, the minimal inhibitory concentration (MIC) in the data set with Escherichia coli was 64 µg/mL (≈ 196 µM); in data set [2] it was 8 µg/mL (≈ 24.6 µM); in the data set on Saccharomyces cerevisiae, 4 µg/mL (≈ 12.3 µM); in the data set on Staphylococcus aureus [3], 128 µg/mL (≈ 393 µM); in the data set with Pichia norvegensis, 1 µg/mL (≈ 3.07 µM); against Candida albicans, 64 µg/mL (≈ 196 µM).
As for `Cc1ncc([N+](=O)[O-])n1CC(O)Cn1cc(C(=O)O)c(=O)c2cc(F)c(Cl)cc21` (stereo unspecified), the MIC against Shigella dysenteriae is 16 µg/mL (≈ 37.7 µM); in the data set with Micrococcus luteus it was 64 µg/mL (≈ 151 µM); in the data set with Pseudomonas aeruginosa it was 16 µg/mL (≈ 37.7 µM); in the data set with Staphylococcus aureus [1], 4 µg/mL (≈ 9.42 µM); with Cyberlindnera jadinii, 512 µg/mL (≈ 1210 µM); against Bacillus spizizenii, 8 µg/mL (≈ 18.8 µM). Besides, the minimal inhibitory concentration (MIC) stood at 2 µg/mL (≈ 4.71 µM) in the data set with Escherichia coli; 128 µg/mL (≈ 301 µM) in data set [2]; 128 µg/mL (≈ 301 µM) against Saccharomyces cerevisiae; 8 µg/mL (≈ 18.8 µM) against Streptococcus pneumoniae; 32 µg/mL (≈ 75.3 µM) against Staphylococcus aureus [3]; 256 µg/mL (≈ 603 µM) with Pichia norvegensis. For the same molecule, in the data set on Candida albicans, the minimum inhibitory concentration (MIC) worked out at 64 µg/mL (≈ 151 µM). For the same molecule, in [4], the concentration in solution (solubility) was 430 µg/mL (≈ 1010 µM). For the same molecule, the log partition coefficient (logP) in data set [5] is 0.18. This molecule returned a pKa in data set [6] of 5.14.
With `CCOC(=O)c1cn(CC(O)Cn2cnc([N+](=O)[O-])c2)c2ccc(F)cc2c1=O` (racemic), the minimal inhibitory concentration (MIC) was determined as 32 µg/mL (≈ 79.1 µM) against Shigella dysenteriae; 4 µg/mL (≈ 9.89 µM) with Micrococcus luteus; 8 µg/mL (≈ 19.8 µM) in the data set with Pseudomonas aeruginosa; 16 µg/mL (≈ 39.6 µM) against Staphylococcus aureus [1]; 16 µg/mL (≈ 39.6 µM) in the data set with Cyberlindnera jadinii; 8 µg/mL (≈ 19.8 µM) in the data set on Bacillus spizizenii. Moreover, the MIC against Escherichia coli is 16 µg/mL (≈ 39.6 µM); in [2] it was 32 µg/mL (≈ 79.1 µM); against Saccharomyces cerevisiae it was 16 µg/mL (≈ 39.6 µM); in the data set with Staphylococcus aureus [3], 32 µg/mL (≈ 79.1 µM); against Pichia norvegensis, 32 µg/mL (≈ 79.1 µM); in the data set with Candida albicans, 32 µg/mL (≈ 79.1 µM).
Regarding `CCOC(=O)c1cn(CC(O)Cn2cnc([N+](=O)[O-])c2)c2c(F)cc(F)cc2c1=O` (racemic), the MIC in the data set on Shigella dysenteriae was 16 µg/mL (≈ 37.9 µM); in the data set with Micrococcus luteus, 4 µg/mL (≈ 9.47 µM); in the data set on Pseudomonas aeruginosa, 4 µg/mL (≈ 9.47 µM); with Staphylococcus aureus [1], 32 µg/mL (≈ 75.8 µM); in the data set on Cyberlindnera jadinii, 64 µg/mL (≈ 152 µM); against Bacillus spizizenii, 8 µg/mL (≈ 18.9 µM). In addition, the minimum inhibitory concentration (MIC) against Escherichia coli stood at 8 µg/mL (≈ 18.9 µM); in [2], 2 µg/mL (≈ 4.74 µM); with Saccharomyces cerevisiae, 128 µg/mL (≈ 303 µM); with Staphylococcus aureus [3], 4 µg/mL (≈ 9.47 µM); in the data set on Pichia norvegensis, 16 µg/mL (≈ 37.9 µM); with Candida albicans, 32 µg/mL (≈ 75.8 µM).
Turning to `O=C(O)c1cn(CC(O)Cn2cnc([N+](=O)[O-])c2)c2cc(Cl)c(F)cc2c1=O` (stereo unspecified), the MIC with Shigella dysenteriae stood at 16 µg/mL (≈ 39 µM); in the data set with Micrococcus luteus, 8 µg/mL (≈ 19.5 µM); in the data set on Pseudomonas aeruginosa, 4 µg/mL (≈ 9.74 µM); in the data set with Staphylococcus aureus [1] it was 8 µg/mL (≈ 19.5 µM); in the data set on Cyberlindnera jadinii it was 256 µg/mL (≈ 623 µM); against Bacillus spizizenii it was 8 µg/mL (≈ 19.5 µM). The MIC was 32 µg/mL (≈ 77.9 µM) against Escherichia coli; 2 µg/mL (≈ 4.87 µM) in data set [2]; 64 µg/mL (≈ 156 µM) against Saccharomyces cerevisiae; 16 µg/mL (≈ 39 µM) against Streptococcus pneumoniae; 16 µg/mL (≈ 39 µM) against Staphylococcus aureus [3]; 128 µg/mL (≈ 312 µM) in the data set with Pichia norvegensis. This molecule had an MIC with Candida albicans of 128 µg/mL (≈ 312 µM).
Consider `COc1ccc2c(c1)c(=O)c(C(=O)O)cn2CC(O)Cn1cnc([N+](=O)[O-])c1` (stereo unspecified), for which the MIC with Shigella dysenteriae stood at 16 µg/mL (≈ 41.2 µM); in the data set on Micrococcus luteus, 256 µg/mL (≈ 659 µM); against Pseudomonas aeruginosa, 128 µg/mL (≈ 330 µM); against Staphylococcus aureus [1], 16 µg/mL (≈ 41.2 µM); against Cyberlindnera jadinii, 128 µg/mL (≈ 330 µM); against Bacillus spizizenii it was 16 µg/mL (≈ 41.2 µM). Further, the minimal inhibitory concentration (MIC) was determined as 64 µg/mL (≈ 165 µM) in the data set on Escherichia coli; 32 µg/mL (≈ 82.4 µM) in data set [2]; 512 µg/mL (≈ 1320 µM) in the data set with Saccharomyces cerevisiae; 64 µg/mL (≈ 165 µM) in the data set with Streptococcus pneumoniae; 64 µg/mL (≈ 165 µM) in the data set with Staphylococcus aureus [3]; 128 µg/mL (≈ 330 µM) in the data set on Pichia norvegensis. Further, the minimum inhibitory concentration (MIC) in the data set with Candida albicans stood at 128 µg/mL (≈ 330 µM).
For the molecule `O=C(O)c1cn(CC(O)Cn2cnc([N+](=O)[O-])c2)c2ccc(F)cc2c1=O` (stereo unspecified), the MIC against Shigella dysenteriae amounted to 8 µg/mL (≈ 21.3 µM); against Micrococcus luteus, 16 µg/mL (≈ 42.5 µM); against Pseudomonas aeruginosa, 8 µg/mL (≈ 21.3 µM); with Staphylococcus aureus [1] it was 8 µg/mL (≈ 21.3 µM); against Cyberlindnera jadinii it was 128 µg/mL (≈ 340 µM); against Bacillus spizizenii, 16 µg/mL (≈ 42.5 µM). Besides, the MIC in the data set with Escherichia coli is 8 µg/mL (≈ 21.3 µM); in data set [2] it was 8 µg/mL (≈ 21.3 µM); against Saccharomyces cerevisiae it was 64 µg/mL (≈ 170 µM); with Streptococcus pneumoniae it was 8 µg/mL (≈ 21.3 µM); with Staphylococcus aureus [3] it was 16 µg/mL (≈ 42.5 µM); against Pichia norvegensis it was 256 µg/mL (≈ 680 µM). For the same molecule, the minimal inhibitory concentration (MIC) against Candida albicans amounted to 64 µg/mL (≈ 170 µM).
